Experimental data published in article PMC3220747 (ACS chemical biology, 2011).
“Also recorded” adds a separate entry of the source. Where two headings read alike, the source gives them in different places. Blank lines part the entries; values can stand above or below the molecule they belong to.

Key:
[1] = target: uPAR·uPA interaction (uPAR binding to uPAATF) (Homo sapiens, UniProt Q03405); experiment: Microtiter-based ELISA, uPAR binding to immobilized uPAATF; conditions: for activity in the ELISA at single concentration: 50 μM; for concentration-dependent inhibition of uPAR binding to uPAATF (ELISA): serial dilutions
Chain of uPAR·uPA interaction (uPAR binding to uPAATF) (Q03405 23-299): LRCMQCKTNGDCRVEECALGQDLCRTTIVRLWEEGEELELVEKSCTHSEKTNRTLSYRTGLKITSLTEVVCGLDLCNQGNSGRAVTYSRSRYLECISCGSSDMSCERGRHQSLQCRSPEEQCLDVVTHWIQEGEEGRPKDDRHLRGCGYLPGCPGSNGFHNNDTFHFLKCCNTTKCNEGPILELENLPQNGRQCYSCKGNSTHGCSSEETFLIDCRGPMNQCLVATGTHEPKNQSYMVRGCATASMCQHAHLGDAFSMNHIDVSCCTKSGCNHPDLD
How it was run: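 Microtiter wells coated with uPAATF (purified by SP Sepharose […] exchange). Blocking used a 1:1 mix of Superblock in PBS with 0.04 M NaH₂PO₄/0.3 M NaCl buffer. uPAR binding was tested against serial dilutions of test compound. After incubation and washes, bound uPAR was detected with biotinylated antibody uPA1310 in 1% BSA/PBS for 1–2 h.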

[2] = target: uPAR·uPA interaction (suPAR277 and uPAATF) (Homo sapiens, UniProt Q03405); experiment: Surface plasmon resonance; format: binding; conditions: for SPR response with increasing concentration of compound: 5 to 100 μM
Chain of uPAR·uPA interaction (suPAR277 and uPAATF) (Q03405 23-299): as above
How it was run: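 uPA amino-terminal fragment was amine-coupled to a CM5 chip at about 100 RU. Soluble uPAR (residues 1–277, expressed in Drosophila S2 cells) was injected with or without test compound (5–100 μM final, 5% DMSO) in HBS-EP plus 5% DMSO. Flow was 20 μL min⁻¹, with 180 s association and 90 s dissociation, and 5 mM HCl regeneration. DMSO-only protein controls were interleaved. IC50 was estimated from the plots.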

MDA-MB-231 cells [3] = experiment: Invasion assay; format: cell-based, human; conditions: for number of cells able to invade through the membrane: MDA-MB-231, increasing concentration
How it was run: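 Insert undersides were coated overnight at 4°C with 30 ng μl⁻¹ fibronectin, and filters were equilibrated 2 h in serum-free medium. Cells serum-starved 4 h were seeded at 5×10⁴ in 0.1% FBS medium with compound in the upper chamber, with 10% FBS medium plus compound or DMSO below. After 16 h at 37°C, 5% CO₂, filters were methanol-fixed and hematoxylin-stained. Invaded cells were counted in ten 200× fields.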

MDA-MB-231 cells [4] = experiment: Cytotoxicity / cell proliferation; format: cell-based, human
How it was run: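 MDA-MB-231 cells were exposed to test compound at the same concentrations and for the same incubation time as the transwell motility assay. MTT was added 2 h before measurement.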

uPAR [5] = target: T1, uPAR (Homo sapiens, UniProt Q03405); experiment: Fluorescence polarization; format: binding
T1 sequence (Q03405 23-299): as above

uPAR [6] = target: T1, uPAR; experiment: Direct binding of IPR-456 to uPAR by FP; conditions: 10 μM GFD
[7] = target: uPA binding to uPAR of MDA-MB-231 tumor cells (Homo sapiens, UniProt Q03405); experiment: Immunofluorescence imaging of cell surface uPA and uPAR; format: cell-based
Chain of uPA binding to uPAR of MDA-MB-231 tumor cells (Q03405 23-305 limits assumed): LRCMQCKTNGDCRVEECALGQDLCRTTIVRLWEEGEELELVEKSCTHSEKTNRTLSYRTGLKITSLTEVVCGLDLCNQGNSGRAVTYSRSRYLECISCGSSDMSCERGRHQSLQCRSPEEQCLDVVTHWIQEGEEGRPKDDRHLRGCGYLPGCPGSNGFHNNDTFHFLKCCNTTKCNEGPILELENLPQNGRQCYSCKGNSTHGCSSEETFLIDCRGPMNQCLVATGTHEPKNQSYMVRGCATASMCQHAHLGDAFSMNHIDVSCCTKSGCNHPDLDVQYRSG

[8] = test system: MDA-MB-231 cells lacking uPAR; experiment: Invasion assay with siRNA knockdown of uPAR; format: cell-based, human; conditions: MDA-MB-231 with siRNA knockdown of uPAR
How it was run: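 Cells were transfected with uPAR siRNA, control siRNA or transfection reagent alone. After 48 h, knockdown was checked by immunoblot: 20 µg lysate on 12% SDS-PAGE, anti-uPAR probe, actin as loading control. Invasion without or with test compound then used fibronectin-coated transwells, with 0.1% FBS medium above and 10% FBS below, for 16 h at 37°C. Invaded cells were counted.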

MDA-MB-231 cells [9] = experiment: Transwell; format: cell-based, human
How it was run: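 Wells were fibronectin-coated (30 ng μL⁻¹, 4°C overnight). Cells serum-starved 4 h were seeded at 5×10⁴ in 0.1% FBS medium with compound or DMSO in the upper chamber, with 10% FBS RPMI-1640 plus compound or 1% DMSO below, for 8 h at 37°C. Non-migrated cells were scraped off; filters were methanol-fixed 30 min and hematoxylin-stained 1 h. Cells in ten 200× fields were counted and averaged over three independent experiments.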

MDA-MB-231 cells [10] = experiment: Wound healing assay; format: cell-based, human; conditions: MDA-MB-231, 16 h
How it was run: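 Confluent MDA-MB-231 monolayers were scratched with a pipette tip, washed, and cultured in complete medium containing test compound. The gap between wound edges was measured in three random regions immediately after wounding and at 16 h.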

MDA-MB-231 cells [11] = experiment: Adhesion assay; format: cell-based, human
How it was run: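 Wells coated overnight at 4°C with fibronectin (15 ng μl⁻¹) or vitronectin, then blocked 1 h with 0.5% BSA/PBS. Cells were serum-starved 3 h, trypsinized, and held at 2.5×10⁵ cells ml⁻¹ in 0.1% FBS DMEM with test compound or DMSO for 90 min at 37°C. After three PBS washes, remaining adherent cells were quantified by MTT.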

[12] = read-out: IC50, inhibition of uPAATF binding to uPAR (ELISA)

Structure (SMILES): CC1CCN(c2cc(Nc3ccc(C(=O)O)cc3)c3c4c(onc24)-c2ccccc2C3=O)CC1 [IPR-808]
activity in the ELISA at single concentration [1]: strong activity | IC50 [1, 12]: 30 µM | concentration-dependent inhibition of uPAR binding to uPAATF (ELISA) [1]: concentration-dependent inhibition

IC50 [1]: 10 µM | activity in the ELISA at single concentration [1]: strong activity | concentration-dependent inhibition of uPAR binding to uPAATF (ELISA) [1]: concentration-dependent inhibition | IC50 [2]: 10 µM
Structure (SMILES): O=C(O)c1cccc(Nc2cc(N3CCCCCC3)c3noc4c3c2C(=O)c2ccccc2-4)c1 [IPR-803, 3-((3-(Azepan-1-yl)-6-oxo-6H-anthra[1,9-cd]isoxazol-5-yl)amino)benzoic acid]
IC50 estimated from SPR plots, compared with ELISA [2]: nearly identical to those observed in the ELISA | SPR response with increasing concentration of compound [2]: concentration-dependent decrease in the response | number of cells able to invade through the membrane (MDA-MB-231 cells [3]): concentration-dependent reduction | effect on cell proliferation / cytotoxicity (MDA-MB-231 cells [4]; MDA-MB-231, increasing concentration): concentration dependent inhibition of MDA-MB-231 cell proliferation; also recorded: some cytotoxicity

Ki (uPAR [5]): 0.14 µM | inhibition / binding in initial FP screen (uPAR [5]; single concentration of 50 μM): highest inhibition | IC50 [7]: 8 µM
Structure (SMILES): CC1CC(C)CN(c2cc(Nc3ccccc3C(=O)O)c3c4c(onc24)-c2ccccc2C3=O)C1 (stereo not shown) [IPR-456, 2-((3-(3,5-Dimethylpiperidin-1-yl)-6-oxo-6H-anthra[1,9-cd]isoxazol-5-yl)amino)benzoic acid]
concentration-dependent displacement of GFD-FAM (uPAR [5]; 0.78 μM to 100 μM): displace GFD-FAM in a concentration-dependent manner | change of polarization with increasing uPAR in the presence of GFD (uPAR [6]): no increase in the polarization was detected | concentration-dependent inhibition of uPAR binding to uPAATF (ELISA) [1]: complete concentration-dependent inhibition | uPAR immunostaining at the cell surface ([7]; MDA-MB-231): no change in the immunostaining pattern of uPAR | uPA staining at the cell surface ([7]; MDA-MB-231, compound added 30 min prior to immunostaining): significant concentration-dependent reduction of uPA staining | inhibition of invasion (MDA-MB-231 cells [3]; MDA-MB-231): about 60% | number of cells able to invade through the membrane (MDA-MB-231 cells [3]): concentration-dependent reduction | effect on invasion of cells lacking uPAR [8]: no effect on invasion | toxicity within the timeframe of the invasion experiment (MDA-MB-231 cells [4]; MDA-MB-231, 200 μM): minimal toxicity | toxicity within the timeframe of the invasion experiment (MDA-MB-231 cells [4]; MDA-MB-231, up to 100 μM): no toxicity | cytotoxicity in the migration assays (MDA-MB-231 cells [4]; same concentrations and incubation time as migration assays): Neither assay exhibited any cell cytotoxicity | effect on migration (Boyden chamber) (MDA-MB-231 cells [9]): blocked migration very weakly | effect on migration (wound healing) (MDA-MB-231 cells [10]): little effect on migration | effect on cell adhesion (MDA-MB-231 cells [11]; fibronectin-coated wells): no effect on cell adhesion | effect on cell adhesion (MDA-MB-231 cells [11]; vitronectin-coated wells): no effect on cell adhesion

Structure (SMILES): CC1CC(C)CN(c2cc(NCCC(=O)O)c3c4c(onc24)-c2ccccc2C3=O)C1 (stereo not shown) [IPR-763]
activity in the ELISA at single concentration [1]: strong activity | IC50 [1, 12]: 20 µM | concentration-dependent inhibition of uPAR binding to uPAATF (ELISA) [1]: concentration-dependent inhibition | IC50 estimated from SPR plots, compared with ELISA [2]: nearly identical to those observed in the ELISA | SPR response with increasing concentration of compound [2]: concentration-dependent decrease in the response
